Experimental data published in publication PMC3390648 (The Journal of Biological Chemistry, 2012).

B1: Pol1-F1463A (protein)
chain: MSSKSEKLEKLRKLQAARNGTSIDDYEGDESDGDRIYDEIDEKEYRARKRQELLHDDFVVDDDGVGYVDRGVEEDWREVDNSSSDEDTGNLASKDSKRKKNIKREKDHQITDMLRTQHSKSTLLAHAKKSQKKSIPIDNFDDILGEFESGEVEKPNILLPSKLRENLNSSPTSEFKSSIKRVNGNDESSHDAGISKKVKIDPDSSTDKYLEIESSPLKLQSRKLRYANDVQDLLDDVENSPVVATKRQNVLQDTLLANPPSAQSLADEEDDEDSDEDIILKRRTMRSVTTTRRVNIDSRSNPSTSPFVTAPGTPIGIKGLTPSKSLQSNTDVATLAVNVKKEDVVDPETDTFQMFWLDYCEVNNTLILFGKVKLKDDNCVSAMVQINGLCRELFFLPREGKTPTDIHEEIIPLLMDKYGLDNIRAKPQKMKYSFELPDIPSESDYLKVLLPYQTPKSSRDTIPSDLSSDTFYHVFGGNSNIFESFVIQNRIMGPCWLDIKGADFNSIRNASHCAVEVSVDKPQNITPTTTKTMPNLRCLSLSIQTLMNPKENKQEIVSITLSAYRNISLDSPIPENIKPDDLCTLVRPPQSTSFPLGLAALAKQKLPGRVRLFNNEKAMLSCFCAMLKVEDPDVIIGHRLQNVYLDVLAHRMHDLNIPTFSSIGRRLRRTWPEKFGRGNSNMNHFFISDICSGRLICDIANEMGQSLTPKCQSWDLSEMYQVTCEKEHKPLDIDYQNPQYQNDVNSMTMALQENITNCMISAEVSYRIQLLTLTKQLTNLAGNAWAQTLGGTRAGRNEYILLHEFSRNGFIVPDKEGNRSRAQKQRQNEENADAPVNSKKAKYQGGLVFEPEKGLHKNYVLVMDFNSLYPSIIQEFNICFTTVDRNKEDIDELPSVPPSEVDQGVLPRLLANLVDRRREVKKVMKTETDPHKRVQCDIRQQALKLTANSMYGCLGYVNSRFYAKPLAMLVTNKGREILMNTRQLAESMNLLVVYGDTDSVMIDTGCDNYADAIKIGLGFKRLVNERYRLLEIDIDNVFKKLLLHAKKKYAALTVNLDKNGNGTTVLEVKGLDMKRREFCPLSRDVSIHVLNTILSDKDPEEALQEVYDYLEDIRIKVETNNIRIDKYKINMKLSKDPKAYPGGKNMPAVQVALRMRKAGRVVKAGSVITFVITKQDEIDNAADTPALSVAERAHALNEVMIKSNNLIPDPQYYLEKQIFAPVERLLERIDSFNVVRLSEALGLDSKKYFRREGGNNNGEDINNLQPLETTITDVERFKDTVTLELSCPSCDKRFPFGGIVSSNYYRVSYNGLQCKHCEQLFTPLQLTSQIEHSIRAHISLYYAGWLQCDDSTCGIVTRQVSVFGKRCLNDGCTGVMRYKYSDKQLYNQLLYFDSLFDCEKNKKQELKPIYLPDDLDYPKEQLTESSIKALTEQNRELMETGRSVVQKYLNDCGRRYVDMTSIADFMLN
modifications: left off: 9MYC, end not stated, kept
B2: Pol1 1–1452: Pol1 allele with the sequence encoding the last 16 amino acids removed (protein)
chain: MSSKSEKLEKLRKLQAARNGTSIDDYEGDESDGDRIYDEIDEKEYRARKRQELLHDDFVVDDDGVGYVDRGVEEDWREVDNSSSDEDTGNLASKDSKRKKNIKREKDHQITDMLRTQHSKSTLLAHAKKSQKKSIPIDNFDDILGEFESGEVEKPNILLPSKLRENLNSSPTSEFKSSIKRVNGNDESSHDAGISKKVKIDPDSSTDKYLEIESSPLKLQSRKLRYANDVQDLLDDVENSPVVATKRQNVLQDTLLANPPSAQSLADEEDDEDSDEDIILKRRTMRSVTTTRRVNIDSRSNPSTSPFVTAPGTPIGIKGLTPSKSLQSNTDVATLAVNVKKEDVVDPETDTFQMFWLDYCEVNNTLILFGKVKLKDDNCVSAMVQINGLCRELFFLPREGKTPTDIHEEIIPLLMDKYGLDNIRAKPQKMKYSFELPDIPSESDYLKVLLPYQTPKSSRDTIPSDLSSDTFYHVFGGNSNIFESFVIQNRIMGPCWLDIKGADFNSIRNASHCAVEVSVDKPQNITPTTTKTMPNLRCLSLSIQTLMNPKENKQEIVSITLSAYRNISLDSPIPENIKPDDLCTLVRPPQSTSFPLGLAALAKQKLPGRVRLFNNEKAMLSCFCAMLKVEDPDVIIGHRLQNVYLDVLAHRMHDLNIPTFSSIGRRLRRTWPEKFGRGNSNMNHFFISDICSGRLICDIANEMGQSLTPKCQSWDLSEMYQVTCEKEHKPLDIDYQNPQYQNDVNSMTMALQENITNCMISAEVSYRIQLLTLTKQLTNLAGNAWAQTLGGTRAGRNEYILLHEFSRNGFIVPDKEGNRSRAQKQRQNEENADAPVNSKKAKYQGGLVFEPEKGLHKNYVLVMDFNSLYPSIIQEFNICFTTVDRNKEDIDELPSVPPSEVDQGVLPRLLANLVDRRREVKKVMKTETDPHKRVQCDIRQQALKLTANSMYGCLGYVNSRFYAKPLAMLVTNKGREILMNTRQLAESMNLLVVYGDTDSVMIDTGCDNYADAIKIGLGFKRLVNERYRLLEIDIDNVFKKLLLHAKKKYAALTVNLDKNGNGTTVLEVKGLDMKRREFCPLSRDVSIHVLNTILSDKDPEEALQEVYDYLEDIRIKVETNNIRIDKYKINMKLSKDPKAYPGGKNMPAVQVALRMRKAGRVVKAGSVITFVITKQDEIDNAADTPALSVAERAHALNEVMIKSNNLIPDPQYYLEKQIFAPVERLLERIDSFNVVRLSEALGLDSKKYFRREGGNNNGEDINNLQPLETTITDVERFKDTVTLELSCPSCDKRFPFGGIVSSNYYRVSYNGLQCKHCEQLFTPLQLTSQIEHSIRAHISLYYAGWLQCDDSTCGIVTRQVSVFGKRCLNDGCTGVMRYKYSDKQLYNQLLYFDSLFDCEKNKKQELKPIYLPDDLDYPKEQLTESSIKALTEQNRELMETGRSVVQKYLNDC
modifications: left off: 9MYC, end not stated, kept
B3: truncated protein: recombinant form of human pol α with the last 67 amino acids removed (protein, UniProt P09884 1-1395, looked up, fragment)
chain: MAPVHGDDSLSDSGSFVSSRARREKKSKKGRQEALERLKKAKAGEKYKYEVEDFTGVYEEVDEEQYSKLVQARQDDDWIVDDDGIGYVEDGREIFDDDLEDDALDADEKGKDGKARNKDKRNVKKLAVTKPNNIKSMFIACAGKKTADKAVDLSKDGLLGDILQDLNTETPQITPPPVMILKKKRSIGASPNPFSVHTATAVPSGKIASPVSRKEPPLTPVPLKRAEFAGDDVQVESTEEEQESGAMEFEDGDFDEPMEVEEVDLEPMAAKAWDKESEPAEEVKQEADSGKGTVSYLGSFLPDVSCWDIDQEGDSSFSVQEVQVDSSHLPLVKGADEEQVFHFYWLDAYEDQYNQPGVVFLFGKVWIESAETHVSCCVMVKNIERTLYFLPREMKIDLNTGKETGTPISMKDVYEEFDEKIATKYKIMKFKSKPVEKNYAFEIPDVPEKSEYLEVKYSAEMPQLPQDLKGETFSHVFGTNTSSLELFLMNRKIKGPCWLEVKSPQLLNQPVSWCKVEAMALKPDLVNVIKDVSPPPLVVMAFSMKTMQNAKNHQNEIIAMAALVHHSFALDKAAPKPPFQSHFCVVSKPKDCIFPYAFKEVIEKKNVKVEVAATERTLLGFFLAKVHKIDPDIIVGHNIYGFELEVLLQRINVCKAPHWSKIGRLKRSNMPKLGGRSGFGERNATCGRMICDVEISAKELIRCKSYHLSELVQQILKTERVVIPMENIQNMYSESSQLLYLLEHTWKDAKFILQIMCELNVLPLALQITNIAGNIMSRTLMGGRSERNEFLLLHAFYENNYIVPDKQIFRKPQQKLGDEDEEIDGDTNKYKKGRKKAAYAGGLVLDPKVGFYDKFILLLDFNSLYPSIIQEFNICFTTVQRVASEAQKVTEDGEQEQIPELPDPSLEMGILPREIRKLVERRKQVKQLMKQQDLNPDLILQYDIRQKALKLTANSMYGCLGFSYSRFYAKPLAALVTYKGREILMHTKEMVQKMNLEVIYGDTDSIMINTNSTNLEEVFKLGNKVKSEVNKLYKLLEIDIDGVFKSLLLLKKKKYAALVVEPTSDGNYVTKQELKGLDIVRRDWCDLAKDTGNFVIGQILSDQSRDTIVENIQKRLIEIGENVLNGSVPVSQFEINKALTKDPQDYPDKKSLPHVHVALWINSQGGRKVKAGDTVSYVICQDGSNLTASQRAYAPEQLQKQDNLTIDTQYYLAQQIHPVVARICEPIDGIDAVLIATWLGLDPTQFRVHHYHKDEENDALLGGPAQLTDEEKYRDCERFKCPCPTCGTENIYDNVFDGSGTDMEPSLYRCSNIDCKASPLTFTVQLSNKLIMDIRRFIKKYYDGWLICEEPTCRNRTRHLPLQFSRTGPLCPACMKATLQPEYSDKSLYTQLCFY

Key:
Pol12 = assay: Immunoprecipitation and immunoblotting, Pol12; format: cell-based, Saccharomyces cerevisiae; conditions: diploid yeast, anti-HA beads, native cell extracts, immunoblotting
[1] = system: S phase checkpoint pathway (Mec1); assay: Dependence of viability on S phase checkpoint; format: cell-based, Saccharomyces cerevisiae
[2] = system: other replisome components; assay: Immunoprecipitation and immunoblotting, replisome components; format: cell-based, Saccharomyces cerevisiae; conditions: diploid yeast, anti-HA beads, native cell extracts, immunoblotting; relative to wild-type Pol1
primase [3] = assay: Immunoprecipitation from yeast extracts and mass spectrometry, primase; format: cell-based, Saccharomyces cerevisiae; conditions: diploid yeast, anti-Myc beads, spectral counts
How it was run: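 Asynchronous diploid cultures were grown in YPD. Extracts were made from 250 ml of mid-log cells (2.5 × 10^9) with 100 mM potassium acetate. DNA was digested with 800 units of Benzonase for 30 min at 4 °C before capture on 9E10 magnetic beads. Each sample was run 1 cm into an SDS gel, cut into 10 bands, trypsin-digested and analysed by mass spectrometry.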

B subunit Pol12 = assay: Immunoprecipitation from yeast extracts and mass spectrometry, B subunit; format: cell-based, Saccharomyces cerevisiae; conditions: diploid yeast, anti-Myc beads, spectral counts
How it was run: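 Diploid strains grown asynchronously in YPD (1% yeast extract, 2% peptone, 40 μg/ml adenine, 2% glucose). Extracts made from 250 ml mid-log culture (2.5 × 10^9 cells) with 100 mM potassium acetate, then Benzonase-digested (800 units, 30 min, 4 °C). Tagged protein immunoprecipitated on anti-Myc (9E10) magnetic beads. Eluate run 1 cm into SDS gel, cut into 10 bands, trypsin-digested, and analysed by mass spectrometry.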

primase [4] = assay: Immunoprecipitation and immunoblotting, primase; format: cell-based, Saccharomyces cerevisiae; conditions: diploid yeast, anti-HA beads, immunoblotting
yeast cells = assay: Tetrad analysis, colony formation and growth of yeast cells; format: cell-based, Saccharomyces cerevisiae; conditions: tetrad analysis of meiotic progeny of heterozygous diploid, rich medium YPD
How it was run: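 Heterozygous diploids, each carrying one wild-type POL1 copy and one mutant pol1 allele (C-terminal truncation or point mutant), were sporulated. Meiotic progeny were scored by tetrad analysis for germination and colony growth. Medium was rich YPD: 1% yeast extract, 2% peptone, 40 μg/ml adenine, 2% glucose as sole carbon source.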

B subunit = conditions: last 67 amino acids of recombinant human pol α removed; cited from earlier work

Row | Molecule | association with Pol12 (Pol12) | dependence for survival on checkpoint kinases ([1]; Mec1 and Rad53, data not shown) | survival in combination with mec1Δ ([1]; pol1-F1463A combined with mec1Δ (SML1 deleted)) | dependence of viability on checkpoint kinase ([1]; sml1Δ mec1Δ background) | co-purification with other replisome components [2] | co-purification with primase (primase [3]) | association with B subunit Pol12 (B subunit Pol12) | interaction with primase, native cell extracts (primase [4]; native extracts) | interaction with primase, formaldehyde-treated cells (primase [4]; cells treated with 1% formaldehyde, 25 min, 24 °C) | colony formation / viability and growth (yeast cells) | interaction with the B subunit (B subunit)
1 | B1 | all associated equally well with Pol12 | dependence for survival on the checkpoint kinases Mec1 and Rad53 | die after a couple of rounds of cell division | completely dependent upon the Mec1 checkpoint kinase | slightly weaker than for wild-type Pol1 | neither of the mutated alleles of Pol1 co-purified with primase | as efficiently as wild-type Pol1 | neither of the mutated forms interacted with primase | neither of the mutated forms interacted with primase |  | 
2 | B2 | all associated equally well with Pol12 |  |  |  |  |  | as efficiently as wild-type Pol1 |  |  | not able to form colonies | 
3 | B3 |  |  |  |  |  |  |  |  |  |  | abolished interaction with the B subunit
